{"source": "ChEMBL document CHEMBL1212802", "about": "“Newly identified antibacterial compounds are topoisomerase poisons in African trypanosomes” (Antimicrob Agents Chemother, 2010)", "key": {"[1]": {"tested_on": "Trypanosoma brucei brucei", "assay": "Antitrypanosomal activity against Trypanosoma brucei brucei MiTat 1.2 strain 427 bloodstream by acid phosphatase method", "type": "functional, organism-based", "how_it_was_run": "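Bloodstream cells at 2 × 10^5/ml were given 2× serial dilutions of compound (final DMSO ≤1%), quadruplicate wells, for 20–24 h at 37°C. Motility was checked microscopically. p-Nitrophenyl phosphate in acetate buffer pH 5.5 with Triton X-100 was added for 5 h at 37°C, then A405 was read. Three runs; EC50 from Emax model fit; outliers removed by Chauvenet's criterion.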"}, "[2]": {"tested_on": "Trypanosoma brucei brucei", "assay": "Inhibition of mitochondrion topoisomerase 1A in Trypanosoma brucei brucei MiTat 1.2 strain 427 bloodstream assessed as increase in protein-sensitive linear DNA forms at 0-40 uM", "how_it_was_run": "(§1)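 Free minicircle profiles: 1.2 × 10^7 cells were exposed to compound for 30 min at 37°C. Cells were lysed in SDS/EDTA buffer with or without proteinase K (2 h, 55°C), then treated with RNase A. DNA was run on 1.5% agarose with ethidium bromide and Southern-blotted with a 32P probe to the conserved 124-bp minicircle sequence. Read by phosphorimaging.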"}, "[3]": {"tested_on": "Trypanosoma brucei brucei", "assay": "Inhibition of mitochondrion topoisomerase 1A in Trypanosoma brucei brucei MiTat 1.2 strain 427 bloodstream assessed as protection of linerarizd minicircle from exonuclase 3 at 25.5 uM", "how_it_was_run": "(§2)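 Cells were treated 1 h at 37°C, lysed with SDS, and digested with proteinase K and RNase. DNA was phenol-extracted, precipitated and cleaned up. It was then digested with λ exonuclease (glycine-KOH pH 9.4, MgCl2, BSA) or exonuclease III (Bis-Tris-propane pH 7.0, MgCl2, DTT) for 30 min at 37°C. HindIII-linearized pBluescript served as internal control. Minicircles were detected by Southern blot.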"}, "[4]": {"tested_on": "Trypanosoma brucei brucei", "assay": "Inhibition of mitochondrion topoisomerase 1A in Trypanosoma brucei brucei MiTat 1.2 strain 427 bloodstream assessed as protection of linerarizd minicircle from lambda exonuclase at 63 uM", "how_it_was_run": "as §2"}, "[5]": {"tested_on": "Trypanosoma brucei brucei", "assay": "Inhibition of topoisomerase in Trypanosoma brucei brucei MiTat 1.2 strain 427 bloodstream assessed as enzyme -DNA cleavable complex at 50 uM relative to DMSO", "how_it_was_run": "(§3)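 KSDS assay: cells at 10^7/ml in thymidine-free medium were labelled 1 h at 37°C with [3H]thymidine, washed, and treated 30 min at 37°C with DMSO, 500 μM etoposide or compound, in triplicate. Lysates in SDS/EDTA with calf thymus DNA were heated 10 min at 65°C, then KCl-precipitated and washed, and the precipitate was scintillation-counted. Percent trapped DNA = KSDS cpm ÷ TCA-precipitable cpm of untreated cells.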"}, "[6]": {"tested_on": "Trypanosoma brucei brucei", "assay": "Inhibition of mitochondrion topoisomerase 1A in Trypanosoma brucei brucei MiTat 1.2 strain 427 bloodstream assessed as protection of linerarizd minicircle from lambda exonuclase at 25.5 uM", "how_it_was_run": "as §2"}, "[7]": {"tested_on": "Trypanosoma brucei brucei", "assay": "Antitrypanosomal activity against Trypanosoma brucei brucei MiTat 1.2 strain 427 bloodstream assessed as decrease in topoisomerase 1Amt level at 0-100 uM", "type": "functional, organism-based", "how_it_was_run": "(§4)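 Western band depletion: 1.2 × 10^7 cells in medium were exposed to compound for 30 min at 37°C. A portion taken just before lysis was lysed in SDS/DTT sample buffer and run on SDS-PAGE. Blots were probed for c-Myc-tagged topoisomerase IAmt (anti-c-Myc) and for topoisomerase IImt (specific antiserum), with enolase as loading control. Free enzyme was quantitated densitometrically.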"}, "[8]": {"tested_on": "Trypanosoma brucei brucei", "assay": "Inhibition of mitochondrion topoisomerase 1A in Trypanosoma brucei brucei MiTat 1.2 strain 427 bloodstream assessed as protection of linerarizd minicircle from exonuclase 3 at 63 uM", "how_it_was_run": "as §2"}, "[9]": {"tested_on": "Trypanosoma brucei brucei", "assay": "Inhibition of mitochondrion topoisomerase 1A in Trypanosoma brucei brucei MiTat 1.2 strain 427 bloodstream assessed as increase in protein-sensitive linear DNA forms at 60-100 uM", "how_it_was_run": "as §1"}, "[10]": {"tested_on": "Trypanosoma brucei brucei", "assay": "Antitrypanosomal activity against Trypanosoma brucei brucei MiTat 1.2 strain 427 bloodstream assessed as decrease in topoisomerase 2mt level at 0-120 uM", "type": "functional, organism-based", "how_it_was_run": "as §4"}, "[11]": {"tested_on": "Trypanosoma brucei brucei", "assay": "Inhibition of topoisomerase in Trypanosoma brucei brucei MiTat 1.2 strain 427 bloodstream assessed as enzyme-DNA cleavable complex at 50 uM (RvB = 2.2 +/- 0.05%)", "how_it_was_run": "as §3"}, "[12]": {"tested_on": "Nucleic Acid", "assay": "Binding affinity to plasmid DNA assessed as DNA unwinding in presence of vaccinia virus topoisomerase 1B by electrophoresis", "type": "nucleic-acid assay", "how_it_was_run": "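Supercoiled pBluescript, or pBluescript pre-relaxed with E. coli topoisomerase IA (250 ng), was exposed to a range of compound concentrations in 50 mM Tris HCl pH 7.5, 50 mM NaCl, 5 mM MgCl2. Then 1 pM vaccinia topoisomerase IB was added (1 h, 37°C). Reactions were SDS-quenched, run on 1% agarose in Tris-borate-EDTA, and stained with ethidium bromide.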"}, "[13]": {"tested_on": "Trypanosoma brucei brucei", "assay": "Antitrypanosomal activity against Trypanosoma brucei brucei MiTat 1.2 strain 427 bloodstream assessed as decrease in topoisomerase 2mt level at 0-100 uM", "type": "functional, organism-based", "how_it_was_run": "as §4"}, "[14]": {"tested_on": "Trypanosoma brucei brucei", "assay": "Antitrypanosomal activity against Trypanosoma brucei brucei MiTat 1.2 strain 427 bloodstream assessed as decrease in topoisomerase 1Amt level at 0-120 uM", "type": "functional, organism-based", "how_it_was_run": "as §4"}}, "note": "pEC50: −log10 of the molar value. Active and inactive are the calls of the source."}
{"smiles": "O=c1c2cccc3c2c(nn1CN1CCCCC1)-c1ccccc1-3", "values": [{"measurement": "pEC50", "setting": "[1]", "result": 4.77}, {"measurement": "inhibition", "setting": "[2]", "result": "Active"}, {"measurement": "inhibition", "setting": "[3]", "result": "Active"}, {"measurement": "inhibition", "setting": "[4]", "result": "inactive"}, {"measurement": "Ratio", "setting": "[5]", "result": 0.77}, {"measurement": "inhibition", "setting": "[6]", "result": "inactive"}, {"measurement": "Activity", "setting": "[7]", "result": "inactive"}, {"measurement": "inhibition", "setting": "[8]", "result": "Active"}, {"measurement": "inhibition", "setting": "[9]", "result": "inactive"}, {"measurement": "Activity", "setting": "[10]", "result": "Active"}, {"measurement": "% DNA in cleavable complexes", "setting": "[11]", "result": 1.7, "unit": "%"}, {"measurement": "Activity", "setting": "[12]", "result": "Dose-dependent effect"}, {"measurement": "Activity", "setting": "[13]", "result": "Active"}, {"measurement": "Activity", "setting": "[14]", "result": "inactive"}]}
{"smiles": "CN(C)CCc1cc2c(c3c1ccc1ccccc13)OCO2", "values": [{"measurement": "pEC50", "setting": "[1]", "result": 5.20}, {"measurement": "inhibition", "setting": "[2]", "result": "Active"}, {"measurement": "inhibition", "setting": "[3]", "result": "Active"}, {"measurement": "inhibition", "setting": "[4]", "result": "inactive"}, {"measurement": "Ratio", "setting": "[5]", "result": 0.86}, {"measurement": "inhibition", "setting": "[6]", "result": "inactive"}, {"measurement": "Activity", "setting": "[7]", "result": "inactive"}, {"measurement": "inhibition", "setting": "[8]", "result": "Active"}, {"measurement": "inhibition", "setting": "[9]", "result": "inactive"}, {"measurement": "Activity", "setting": "[10]", "result": "Active"}, {"measurement": "% DNA in cleavable complexes", "setting": "[11]", "result": 1.9, "unit": "%"}, {"measurement": "Activity", "setting": "[12]", "result": "Dose-dependent effect"}, {"measurement": "Activity", "setting": "[13]", "result": "Active"}, {"measurement": "Activity", "setting": "[14]", "result": "inactive"}]}
